Results reported in ChEMBL document CHEMBL2417499, “Structure-activity relationship studies of Niemann-Pick type C1-like 1 (NPC1L1) ligands identified by screening assay monitoring pharmacological chaperone effect” (Bioorg Med Chem, 2013).
Active and inactive are the calls of the source. No cut-off for these calls is given here.

Columns and labels:
[1] = molecular target: T1, NPC intracellular cholesterol transporter 1 (Homo sapiens) (UniProt O15118); assay: Binding affinity to NPC1 (unknown origin)
T1 sequence (whole entry): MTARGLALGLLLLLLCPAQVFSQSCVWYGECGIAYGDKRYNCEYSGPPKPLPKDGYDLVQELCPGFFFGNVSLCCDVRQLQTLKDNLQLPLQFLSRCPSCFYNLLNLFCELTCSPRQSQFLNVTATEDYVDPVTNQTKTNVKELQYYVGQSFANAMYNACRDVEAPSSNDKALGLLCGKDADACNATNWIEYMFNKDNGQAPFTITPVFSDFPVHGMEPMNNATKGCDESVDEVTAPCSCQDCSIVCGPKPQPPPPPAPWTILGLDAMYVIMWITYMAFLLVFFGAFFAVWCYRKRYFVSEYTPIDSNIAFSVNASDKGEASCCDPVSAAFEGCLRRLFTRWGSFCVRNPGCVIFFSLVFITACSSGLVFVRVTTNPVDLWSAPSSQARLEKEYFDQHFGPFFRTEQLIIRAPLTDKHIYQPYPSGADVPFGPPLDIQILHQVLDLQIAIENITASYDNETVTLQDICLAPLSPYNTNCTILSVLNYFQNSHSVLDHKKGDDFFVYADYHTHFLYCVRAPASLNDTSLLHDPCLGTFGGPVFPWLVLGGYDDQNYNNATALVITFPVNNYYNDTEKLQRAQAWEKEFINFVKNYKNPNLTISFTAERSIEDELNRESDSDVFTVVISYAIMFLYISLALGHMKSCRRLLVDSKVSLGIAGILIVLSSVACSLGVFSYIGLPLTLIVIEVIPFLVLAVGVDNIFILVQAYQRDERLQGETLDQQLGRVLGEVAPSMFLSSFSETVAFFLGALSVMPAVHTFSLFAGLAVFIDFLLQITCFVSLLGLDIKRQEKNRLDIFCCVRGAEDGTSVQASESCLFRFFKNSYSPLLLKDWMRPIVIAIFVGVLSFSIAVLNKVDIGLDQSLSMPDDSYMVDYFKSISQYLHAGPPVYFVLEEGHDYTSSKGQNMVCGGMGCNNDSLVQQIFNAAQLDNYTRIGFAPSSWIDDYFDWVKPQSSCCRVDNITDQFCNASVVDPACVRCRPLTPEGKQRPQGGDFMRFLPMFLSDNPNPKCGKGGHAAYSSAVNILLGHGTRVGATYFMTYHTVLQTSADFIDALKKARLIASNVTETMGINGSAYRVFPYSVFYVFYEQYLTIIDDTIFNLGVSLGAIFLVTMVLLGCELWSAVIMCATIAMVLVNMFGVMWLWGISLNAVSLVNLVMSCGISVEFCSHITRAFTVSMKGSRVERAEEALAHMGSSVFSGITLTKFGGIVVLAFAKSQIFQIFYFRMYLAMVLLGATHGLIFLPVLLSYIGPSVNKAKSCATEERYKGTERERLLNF

[2] = Binding affinity to human GFP-tagged NPC1L1 L1072T/L1168I mutant expressed in HEK293 cells assessed as localization to endoplasmic reticulum and plasma membrane after 24 hrs by fluorescence microscopic analysis; assay type: cell-based
How it was run: (§1)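 HEK293 cells stably expressing the GFP-tagged construct (G418 0.4 mg/mL) were seeded at 6,000 cells/well in DMEM with 1% FBS on poly-lysine-coated glass. On day 2 they were treated for 24 h, final DMSO 0.1%. Cells were fixed in 3.7% formaldehyde and imaged at ×100. Across 25 images, cells were scored ER 0 to PM 1 and averaged as % plasma membrane localization. EC50 was taken from this score.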

[3] = Binding affinity to human GFP-tagged NTD-deleted NPC1L1 L1072T/L1168I mutant expressed in HEK293 cells assessed as localization to plasma membrane after 24 hrs by fluorescence microscopic analysis; assay type: cell-based; how it was run: as §1
HEK293 [4] = assay: Binding affinity to human GFP-tagged NPC1L1 L1072T/L1168I mutant expressed in HEK293 cells assessed as localization to endoplasmic reticulum and plasma membrane at 10 uM after 24 hrs by fluorescence microscopic analysis; assay type: cell-based
How it was run: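 HEK293 cells stably expressing NPC1L1-GFP mutant from a CMV promoter, kept under G418 (0.4 mg/mL). Seeded at 6,000 cells/well on poly-lysine-coated glass in DMEM with 1% FBS. Dosed next day in 0.1% DMSO final for 24 h, then fixed in 3.7% formaldehyde and imaged at ×100. Each cell in 25 images scored ER 0 to PM 1; mean reported as % plasma membrane localization.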

HEK293 [5] = assay: Cytotoxicity against HEK293 cells transfected with human GFP-tagged NPC1L1 L1072T/L1168I mutant; assay type: cell-based
HEK293 [6] = assay: Binding affinity to human GFP-tagged NPC1L1 L1072T/L1168I mutant expressed in HEK293 cells assessed as protein stabilization after 24 hrs by fluorescence assay; assay type: cell-based
How it was run: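 Stable HEK293 lines were grown to 70% confluency in phenol red-free medium in 12-well plates and exposed to vehicle or compound for 24 h. Supernatant GFP fluorescence was read and normalized to BCA total protein, n = 3.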

Compound	EC50 ([2]; read-out: EC50)	also measured
C[C@H](CCCC(C)(C)O)[C@H]1CC[C@H]2[C@@H]3CC=C4C[C@@H](O)CC[C@]4(C)[C@H]3CC[C@]12C	2.3 µM	Activity [1]: Active
C[C@H](CCC(=O)O)[C@H]1CC[C@H]2[C@@H]3CC=C4C[C@@H](O)CC[C@]4(C)[C@H]3CC[C@]12C	> 10 µM	
C[C@H](CCC(=O)N(C)C)[C@H]1CC[C@H]2[C@@H]3CC=C4C[C@@H](OC(=O)N5CCN(C)CC5)CC[C@]4(C)[C@H]3CC[C@]12C	2.9 µM	EC50 [3]: > 10 µM
CCN(CC)C(=O)O[C@H]1CC[C@@]2(C)C(=CC[C@H]3[C@@H]4CC[C@H]([C@H](C)CCC(=O)N(C)C)[C@@]4(C)CC[C@@H]32)C1	1.8 µM	EC50 [3]: 4.2 µM
C[C@H](CCC(N)=O)[C@H]1CC[C@H]2[C@@H]3CC=C4C[C@@H](O)CC[C@]4(C)[C@H]3CC[C@]12C	> 10 µM	
CC(C)CCC[C@@H](C)[C@H]1CC[C@H]2[C@@H]3CC(=O)[C@H]4C[C@@H](OC(=O)N(CCO)CCO)CC[C@]4(C)[C@H]3CC[C@]12C	3.8 µM	
CCCCN(CCCC)C(=O)CC[C@@H](C)[C@H]1CC[C@H]2[C@@H]3CC=C4C[C@@H](O)CC[C@]4(C)[C@H]3CC[C@]12C	> 3 µM	
CC(C)CCC[C@@H](C)[C@H]1CC[C@H]2[C@@H]3[C@@H](O)C=C4C[C@@H](O)CC[C@]4(C)[C@H]3CC[C@]12C	10 µM	
CC(C)CCC[C@@H](C)[C@H]1CC[C@H]2[C@@H]3C[C@H](O)[C@H]4C[C@@H](OC(=O)N(CCO)CCO)CC[C@]4(C)[C@H]3CC[C@]12C	1.1 µM	
C[C@H](CCC(=O)N(C)C)[C@H]1CC[C@H]2[C@@H]3CC=C4C[C@@H](O)CC[C@]4(C)[C@H]3CC[C@]12C	0.8 µM	
CC(C)CCC[C@](C)(O)[C@H]1CC[C@H]2[C@@H]3CC=C4C[C@@H](O)CC[C@]4(C)[C@H]3CC[C@@]21C		Activity (HEK293 [4]): inactive
C[C@H](CCC(=O)N(C)C)[C@H]1CC[C@H]2[C@@H]3CC=C4C[C@@H](OC(N)=O)CC[C@]4(C)[C@H]3CC[C@]12C	8.5 µM	EC50 [3]: > 10 µM
CC(C)CCC[C@@H](C)[C@H]1CC[C@H]2[C@@H]3CC=C4C[C@@H](OC(=O)N(CCO)CCO)CC[C@]4(C)[C@H]3CC[C@]12C		EC50 [2]: Not Active
C[C@H](CCCO)[C@H]1CC[C@H]2[C@@H]3CC=C4C[C@@H](O)CC[C@]4(C)[C@H]3CC[C@]12C		EC50 [2]: Not Active
CC(C)CCC[C@@H](C)[C@H]1CC[C@H]2[C@@H]3CC(=O)[C@H]4C[C@@H](O)CC[C@]4(C)[C@H]3CC[C@]12C [5alpha-CHOLESTAN-3beta-OL-6-ONE]	2.8 µM	
CCCN(CCC)C(=O)O[C@H]1CC[C@@]2(C)C(=CC[C@H]3[C@@H]4CC[C@H]([C@H](C)CCC(=O)N(C)C)[C@@]4(C)CC[C@@H]32)C1	3 µM	EC50 [3]: 8 µM
CCCN(CCC)C(=O)CC[C@@H](C)[C@H]1CC[C@H]2[C@@H]3CC=C4C[C@@H](O)CC[C@]4(C)[C@H]3CC[C@]12C		Activity (HEK293 [5]): Toxic

Compound	EC50 ([2]; read-out: EC50)	also measured
CC(C)CCC[C@@H](C)[C@H]1CC[C@H]2[C@@H]3CC=C4C[C@@H](O)CC[C@]4(CO)[C@H]3CC[C@]12C		Activity (HEK293 [6]): inactive; Activity (HEK293 [4]): inactive
CC(C)CC[C@@H](O)[C@@H](C)[C@H]1CC[C@H]2[C@@H]3CC=C4C[C@@H](O)CC[C@]4(C)[C@H]3CC[C@]12C		Activity (HEK293 [4]): inactive
CC(C)CCC[C@@H](C)[C@H]1CC[C@H]2[C@@H]3C[C@@H](O)[C@H]4C[C@@H](O)CC[C@]4(C)[C@H]3CC[C@]12C	9.7 µM	
CC(C)CCC[C@@H](C)[C@H]1CC[C@H]2[C@@H]3C[C@H](O)[C@H]4C[C@@H](O)CC[C@]4(C)[C@H]3CC[C@]12C	8.5 µM	
C[C@]12CC[C@H](O)CC1=CC[C@@H]1[C@@H]2CC[C@]2(C)C(=O)CC[C@@H]12		Activity (HEK293 [4]): inactive
C[C@H](CCC(=O)N(C)C)[C@H]1CC[C@H]2[C@@H]3CC=C4C[C@@H](OC(=O)N(C)C)CC[C@]4(C)[C@H]3CC[C@]12C	1.1 µM	EC50 [3]: 4.7 µM
CC(C)CCC[C@@H](C)[C@H]1CC[C@H]2[C@@H]3C[C@@H](O)[C@H]4C[C@@H](OC(=O)N(CCO)CCO)CC[C@]4(C)[C@H]3CC[C@]12C	2 µM	
CC(C)CCC[C@@H](C)[C@H]1CC[C@H]2[C@@H]3C(=O)C=C4C[C@@H](OC(=O)N(CCO)CCO)CC[C@]4(C)[C@H]3CC[C@]12C	3.8 µM	
CC(C)CCC[C@@H](C)[C@H]1CC[C@H]2[C@@H]3[C@@H](O)C=C4C[C@@H](OC(=O)N(CCO)CCO)CC[C@]4(C)[C@H]3CC[C@]12C	2 µM	
C[C@H](CCC(=O)N(C)C)[C@H]1CC[C@H]2[C@@H]3CC=C4C[C@@H](OC(=O)N5CCOCC5)CC[C@]4(C)[C@H]3CC[C@]12C	2.3 µM	EC50 [3]: 6.2 µM
C[C@H](CCC(C)(C)O)[C@H]1CC[C@H]2[C@@H]3CC=C4C[C@@H](O)CC[C@]4(C)[C@H]3CC[C@]12C	> 10 µM	
CC(C)CCC[C@@H](C)[C@H]1CC[C@H]2[C@@H]3C[C@@H](O)[C@@]4(O)C[C@@H](OC(=O)N(CCO)CCO)CC[C@]4(C)[C@H]3CC[C@]12C	8.1 µM	
CCN(CC)C(=O)CC[C@@H](C)[C@H]1CC[C@H]2[C@@H]3CC=C4C[C@@H](O)CC[C@]4(C)[C@H]3CC[C@]12C		Activity (HEK293 [5]): Toxic
CC(C)CC[C@H](O)[C@@H](C)[C@H]1CC[C@H]2[C@@H]3CC=C4C[C@@H](O)CC[C@]4(C)[C@H]3CC[C@]12C		Activity (HEK293 [4]): inactive; Activity [1]: Active
CC(C)CCC[C@@H](C)[C@H]1CC[C@H]2[C@@H]3C(=O)C=C4C[C@@H](O)CC[C@]4(C)[C@H]3CC[C@]12C [7-OXOCHOLESTEROL]	9.7 µM	
CNC(=O)CC[C@@H](C)[C@H]1CC[C@H]2[C@@H]3CC=C4C[C@@H](O)CC[C@]4(C)[C@H]3CC[C@]12C	> 10 µM	
CC(C)CCC[C@@H](C)[C@H]1CC[C@H]2[C@@H]3CC=C4C[C@@H](O)CC[C@]4(C)[C@H]3CC[C@]12C		Activity (HEK293 [4]): inactive
